Source: ChEMBL document CHEMBL3102848, “Carbamazepine derivatives with P2X4 receptor-blocking activity” (Bioorg Med Chem, 2014)
Calls of active or inactive are those of the source. No cut-off for these calls is given here.

Assays:
P2X purinoceptor 4 = biological target: T1, P2X purinoceptor 4 (Mus musculus, UniProt Q9JJX6); experiment: Antagonist activity at mouse P2X4 receptor assessed as inhibition of ATP-induced cytosolic calcium influx preincubated for 30 mins followed by ATP addition by Fluo-4 AM dye-based fluorescence assay
T1 sequence (Q9JJX6 whole entry): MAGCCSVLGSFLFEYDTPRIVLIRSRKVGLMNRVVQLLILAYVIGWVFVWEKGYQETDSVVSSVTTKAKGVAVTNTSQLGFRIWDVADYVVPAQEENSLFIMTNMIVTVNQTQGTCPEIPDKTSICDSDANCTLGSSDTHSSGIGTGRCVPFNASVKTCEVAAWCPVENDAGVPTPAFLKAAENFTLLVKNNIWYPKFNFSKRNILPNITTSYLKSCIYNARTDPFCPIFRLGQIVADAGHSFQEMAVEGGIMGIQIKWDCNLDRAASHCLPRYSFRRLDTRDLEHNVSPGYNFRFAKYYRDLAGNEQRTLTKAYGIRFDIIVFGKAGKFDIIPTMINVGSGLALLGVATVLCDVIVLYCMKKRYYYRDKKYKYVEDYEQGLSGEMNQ

[1] = biological target: T2, P2X purinoceptor 4 (Homo sapiens) (UniProt Q99571); experiment: Antagonist activity at human P2X4 receptor expressed in human 1321N1 cells assessed as inhibition of ATP-induced cytosolic calcium influx at 100 uM preincubated for 30 mins followed by ATP addition by Fluo-4 AM dye-based fluorescence assay; format: cell-based
T2 sequence (whole entry): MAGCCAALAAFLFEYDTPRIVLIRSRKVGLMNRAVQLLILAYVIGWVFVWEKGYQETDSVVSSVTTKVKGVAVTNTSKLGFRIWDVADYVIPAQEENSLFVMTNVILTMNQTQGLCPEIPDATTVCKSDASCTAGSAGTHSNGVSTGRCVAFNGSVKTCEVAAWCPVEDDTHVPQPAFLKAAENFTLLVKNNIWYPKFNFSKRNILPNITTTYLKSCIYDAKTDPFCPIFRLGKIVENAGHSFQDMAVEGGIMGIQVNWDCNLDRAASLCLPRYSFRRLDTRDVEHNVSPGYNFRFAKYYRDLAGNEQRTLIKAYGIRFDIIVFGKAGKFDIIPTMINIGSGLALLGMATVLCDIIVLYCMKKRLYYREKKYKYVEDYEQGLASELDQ
Outline: (§1)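 Human P2X4 stably transfected into 1321N1 astrocytoma cells. Inhibition of ATP-induced calcium influx measured as in earlier work. Compounds were first screened at a single high concentration, chosen according to their solubility.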

[2] = Selectivity ratio of IC50 for mouse P2X4 receptor to IC50 for human P2X4 receptor
P2X purinoceptor 3 = biological target: T3, P2X purinoceptor 3 (Homo sapiens, UniProt P56373); experiment: Antagonist activity at human P2X3 receptor expressed in human 1321N1 cells assessed as inhibition of ATP-induced cytosolic calcium influx preincubated for 30 mins followed by ATP addition by Fluo-4 AM dye-based fluorescence assay; format: cell-based
T3 sequence (P56373 whole entry): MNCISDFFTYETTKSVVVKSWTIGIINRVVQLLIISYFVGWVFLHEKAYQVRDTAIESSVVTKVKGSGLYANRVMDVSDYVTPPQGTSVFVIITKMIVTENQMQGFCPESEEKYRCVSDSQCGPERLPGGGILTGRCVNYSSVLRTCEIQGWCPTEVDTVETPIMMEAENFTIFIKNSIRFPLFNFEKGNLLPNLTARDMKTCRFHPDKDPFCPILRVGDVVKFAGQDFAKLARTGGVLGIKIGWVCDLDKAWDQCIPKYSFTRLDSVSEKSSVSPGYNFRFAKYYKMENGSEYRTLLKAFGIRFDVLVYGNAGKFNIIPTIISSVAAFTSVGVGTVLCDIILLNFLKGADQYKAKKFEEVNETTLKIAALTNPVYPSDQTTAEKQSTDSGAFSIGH

[3] = biological target: T4, P2X purinoceptor 7 (Homo sapiens) (UniProt Q99572); experiment: Antagonist activity at human P2X7 receptor expressed in human 1321N1 cells assessed as inhibition of ATP-induced cytosolic calcium influx at 100 uM preincubated for 30 mins followed by ATP addition by Fluo-4 AM dye-based fluorescence assay; format: cell-based
T4 sequence (whole entry): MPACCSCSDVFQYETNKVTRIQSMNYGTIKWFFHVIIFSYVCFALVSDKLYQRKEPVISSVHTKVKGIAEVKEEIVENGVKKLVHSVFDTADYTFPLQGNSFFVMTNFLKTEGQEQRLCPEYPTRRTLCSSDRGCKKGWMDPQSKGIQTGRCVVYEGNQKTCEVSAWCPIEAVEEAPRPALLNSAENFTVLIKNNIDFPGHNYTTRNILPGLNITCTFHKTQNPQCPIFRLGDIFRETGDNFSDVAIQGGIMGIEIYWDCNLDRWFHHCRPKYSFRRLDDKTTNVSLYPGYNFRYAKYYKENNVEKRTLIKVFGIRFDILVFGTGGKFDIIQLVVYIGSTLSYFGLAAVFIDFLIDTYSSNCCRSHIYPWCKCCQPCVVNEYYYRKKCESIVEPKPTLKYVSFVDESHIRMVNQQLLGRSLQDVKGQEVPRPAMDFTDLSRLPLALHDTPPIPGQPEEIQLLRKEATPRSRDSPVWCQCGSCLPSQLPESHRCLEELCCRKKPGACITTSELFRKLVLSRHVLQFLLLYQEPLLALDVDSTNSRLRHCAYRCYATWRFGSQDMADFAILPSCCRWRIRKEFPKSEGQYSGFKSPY

[4] = biological target: T2, P2X purinoceptor 4 (Homo sapiens); experiment: Antagonist activity at human P2X4 receptor expressed in human 1321N1 cells assessed as inhibition of ATP-induced cytosolic calcium influx at 10 uM preincubated for 30 mins followed by ATP addition by Fluo-4 AM dye-based fluorescence assay; format: cell-based; outline: as §1
[5] = biological target: T5, P2X purinoceptor 4 (Mus musculus) (UniProt Q9JJX6); experiment: Antagonist activity at mouse P2X4 receptor assessed as inhibition of ATP-induced cytosolic calcium influx at 100 uM preincubated for 30 mins followed by ATP addition by Fluo-4 AM dye-based fluorescence assay
T5 sequence (whole entry): T1 sequence (Q9JJX6 whole entry)

[6] = biological target: T2, P2X purinoceptor 4 (Homo sapiens); experiment: Negative allosteric modulation of human P2X4 receptor expressed in human 1321N1 cells assessed as reduction in ATP-induced cytosolic calcium influx at 3 to 30 uM; format: cell-based
Outline: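 1321N1 astrocytoma cells stably expressing human P2X4. Full ATP concentration–response curves (10^-8 to 10^-3 M) for intracellular calcium, recorded without inhibitor and with three fixed modulator levels (3, 10, 30). ATP EC50 and maximal effect (Emax, %) were derived for each condition.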

Structure (SMILES)	IC50 (P2X purinoceptor 4)	inhibition [1]	Ratio IC50 [2]	IC50 (P2X purinoceptor 3)	inhibition [3]	inhibition [4]	inhibition [5]	Activity [6]
O=C(NC1CCCCC1)N1c2ccccc2C=Cc2ccccc21	98.4 µM	100%	3	28 µM				
O=C(N1CCCCC1)N1c2ccccc2C=Cc2ccccc21	102 µM	72%	3	7.98 µM	-10%			
CCCN(CCC)C(=O)N1c2ccccc2C=Cc2ccccc21	> 100 µM		3	15.2 µM		49%	38%	
CC(C)N(C(=O)N1c2ccccc2C=Cc2ccccc21)C(C)C	14.9 µM		3	7.18 µM		71%		Active
O=C(N1CCCC1)N1c2ccccc2C=Cc2ccccc21	123 µM	98%	3	29.8 µM	33%			
CCN(CC)C(=O)N1c2ccccc2C=Cc2ccccc21	> 100 µM	95%		14.2 µM			27%	
